Results on one substance are retold here after PMC5760799 (Journal of Pharmaceutical Analysis, 2011).

Ends that are not written are not given here.

One may read the AUC(0-inf) as total exposure, with the tail of the curve extrapolated. The term AUC(0-t) denotes exposure summed from dosing to a finite time, without extrapolation to infinity. High values mean high exposure, low ones low exposure. A word on the Cmax: it is the peak of the concentration-time curve. What is called Tmax is the time from dosing to the highest level. For orientation: Vd means a proportionality between amount in the body and measured concentration, not a real space. In general, clearance refers to the rate of elimination divided by the concentration. Low readings indicate inefficient removal, high ones efficient removal. By half-life is commonly meant the time needed for the level to fall by half in the phase considered. Read a low half-life as fast loss.

A short description of data set [1]: Stability of PSN-1 in rat plasma. Format: in vitro ADME. The conditions noted are these: UPLC-MS/MS, n=6.
The nature of data set [2]: Pharmacokinetic study of PSN-1 in rats after intravenous administration. Format: in vivo. The settings on record: male, Wister, rat, plasma, 3 mg/kg. The gist of the method: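 Six male Wister rats (220–250 g), fasted overnight, received a single iv dose of 3.0 mg/kg. About 0.5 mL of blood was drawn from the ocular vein from 0 to 8 h, with time points split between two groups of three rats. Blood was heparinised, spun at 890g for 10 min and plasma held at –20 °C. Plasma was then precipitated with acetonitrile/0.2% formic acid with thymopentin IS and run by UPLC-MS/MS (SRM). Non-compartmental analysis; mean±SD.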

In the case of FLSLIPHIVSGVASIAKHF-NH2 [PSN-1], the “Accuracy (RE)” value in data set [1] (long term, −20 °C for 10 days, added 0.05 μg/mL) was −4.9%; in data set [1] (long term, −20 °C for 10 days, added 0.2 μg/mL) it was −10.1%; in data set [1] (long term, −20 °C for 10 days, added 1.6 μg/mL), −1.8%; in data set [1] (short term, room temperature for 4 h before processing, added 0.05 μg/mL) it was 5.2%; in data set [1] (short term, room temperature for 4 h before processing, added 0.2 μg/mL) it was −5.5%; in data set [1] (short term, room temperature for 4 h before processing, added 1.6 μg/mL), −5.3%. For the same substance, the “Accuracy (RE)” value is on record as −0.8% in data set [1] (three freeze–thaw cycles (−20 to 25 °C), added 0.05 μg/mL); 3.4% in data set [1] (three freeze–thaw cycles (−20 to 25 °C), added 0.2 μg/mL); −1.3% in data set [1] (three freeze–thaw cycles (−20 to 25 °C), added 1.6 μg/mL). In data set [2], the AUC(0-inf) worked out at 1760 ± 404 ng·h/mL. Further, the AUC(0-t) in data set [2] is 1660 ± 356 ng·h/mL. The Cmax in data set [2] was 1290 ± 340 ng/mL. In data set [2], the Tmax came to 1.02 min. Besides, in data set [2], the Vd turned out to be 5.23 ± 0.84 L/kg. In data set [2], this substance gave a clearance of 29.7 mL/min/kg. In addition, in data set [2], the half-life is 2.08 ± 0.31 h.
